Compounds with a hit are over-represented: about 5.7% of the library has one in this group of screens.
Mdm2 MdmX PPI: inhibitors of human Mdm2-MdmX association, primary screen, cell-based, luminescence, split luciferase, SaOS-2, uHTS. Protein Mdm4 (Homo sapiens) + E3 ubiquitin-protein ligase Mdm2 (Homo sapiens), …. SaOS-2 split-luciferase Mdm2/MdmX complementation. inhibition, % at 8 µM. 3% of 330,000 active;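 active = inhibition of at least 50% at 8 µM in the primary screen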
Target sequence (O15151 whole entry, looked up): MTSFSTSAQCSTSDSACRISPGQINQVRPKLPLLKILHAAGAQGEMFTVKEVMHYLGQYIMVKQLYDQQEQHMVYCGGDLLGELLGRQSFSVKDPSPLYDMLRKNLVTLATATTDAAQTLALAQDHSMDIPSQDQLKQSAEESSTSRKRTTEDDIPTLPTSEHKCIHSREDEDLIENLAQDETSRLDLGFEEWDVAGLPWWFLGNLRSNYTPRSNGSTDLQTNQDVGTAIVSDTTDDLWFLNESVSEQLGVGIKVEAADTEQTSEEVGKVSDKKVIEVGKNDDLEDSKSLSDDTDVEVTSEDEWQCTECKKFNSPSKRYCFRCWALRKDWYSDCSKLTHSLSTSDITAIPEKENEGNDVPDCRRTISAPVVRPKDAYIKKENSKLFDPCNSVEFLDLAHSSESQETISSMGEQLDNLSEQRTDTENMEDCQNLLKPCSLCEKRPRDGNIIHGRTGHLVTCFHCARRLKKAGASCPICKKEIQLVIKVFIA
Target sequence (Q00987 whole entry, looked up): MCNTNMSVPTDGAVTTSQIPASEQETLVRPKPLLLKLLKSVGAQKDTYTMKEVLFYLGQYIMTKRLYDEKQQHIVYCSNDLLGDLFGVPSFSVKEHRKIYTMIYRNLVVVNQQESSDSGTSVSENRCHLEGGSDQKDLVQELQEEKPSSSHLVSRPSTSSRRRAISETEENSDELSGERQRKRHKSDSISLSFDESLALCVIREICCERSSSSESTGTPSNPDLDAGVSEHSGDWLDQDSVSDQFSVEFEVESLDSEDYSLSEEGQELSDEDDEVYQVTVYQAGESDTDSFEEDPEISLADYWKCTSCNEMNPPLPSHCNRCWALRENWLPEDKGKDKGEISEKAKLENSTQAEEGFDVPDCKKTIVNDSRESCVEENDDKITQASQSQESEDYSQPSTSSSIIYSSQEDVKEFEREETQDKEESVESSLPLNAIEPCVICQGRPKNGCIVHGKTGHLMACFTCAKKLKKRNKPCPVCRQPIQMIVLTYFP
SKKanGAS inh: S. pyogenes SKKanGAS growth inhibitors in kanamycin, primary screen, streptokinase expression inhibitor project, SKKanGAS strain, BacTiter-Glo luminescence. 6 h. inhibition, % at 7.5 µM. 1.3% of 300,000 active. AID 1662, 2009;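 active = mean replicate score, as percent of positive control median, at least 50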;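 also: strain carries kanamycin resistance gene driven by streptokinase promoter and grows in 40 µg/ml kanamycin; loss of luminescence reflects streptokinase promoter inhibition or plain growth inhibition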
T cruzi inh: inhibitors of intracellular T. cruzi growth, primary screen, luminescence, NIH3T3 host cells; T. cruzi beta-gal in NIH3T3, 90 h; inhibition, % (test concentration not listed); 1.4% of 300,000 active;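 active = mean inhibition across valid replicates above about 55%, limit read from the data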;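 also: signal also drops with host cell toxicity which is not excluded here; higher percent means less beta-gal luminescence so fewer parasites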
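System: mouse NIH/3T3 fibroblasts infected with β-gal-expressing T. cruzi Tulahuen C4 / Input: NIH/3T3 cells, 5,000 per well / Buffer or medium: Low-serum DMEM with 2% FBS / Probe or stimulus: 5000 reporter trypomastigotes per well / Schedule: ≥90 h infection period, 3 h prior cell attachment / Measured by: GalScreen luminescence, 60 min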
Calb FLC: C. albicans growth inhibition with fluconazole, primary screen, CaCi-2 strain, Alamar Blue fluorescence; C. albicans CaCi-2 (fluconazole-resistant clinical isolate) + fluconazole, 48 h; growth inhibition, % (concentration not given with the values); 0.57% of 300,000 active;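 active = growth inhibition above about 58% in most replicates, limit read from the data, passing the limit was not always enough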;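 also: all wells also contain fluconazole at 8 µg/ml as a sub-toxic cotreatment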
Beta apoptosis: inhibitors of cytokine-induced beta cell apoptosis, primary screen, luminescence. INS-1E cytokine-induced death, ATP luminescence, 48 h; percent of positive-control rescue, neutral wells zero. protection from apoptosis, % (concentration not given with the values). 0.8% of 300,000 active;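 active = Every replicate reaches about 75%, or at least half do and their mean reaches it too, limit read from the data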;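 also: higher means more ATP so stronger rescue from cytokine killing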
CSC inhib: cancer stem cell viability inhibitors, primary screen, luminescence. cancer stem cell-like cells viability. inhibition, % at 7.5 µM. 1.1% of 300,000 active; in the data active = inhibition above about 75%; tested in HMLE shEcad cells
Mdm2-MdmX conf: Mdm2-MdmX complex disruptors, retested hits, confirmation, luminescence, single concentration; inhibition, % at 8 µM; AID 489028, 2010; shares compounds with Mdm2 MdmX PPI; Mdm2-MdmX binding, luminescent assay; 55% of 10,000 active; in the data active = inhibition above about 40%
Full FLuc ctr: full-length luciferase signal inhibition, confirmation, counter-screen for Mdm2/MdmX interaction inhibitor project, cell-based, single concentration, SaOS-2; 77% of 6,200 active; shares compounds with Mdm2 MdmX PPI; SaOS-2 full-length luciferase counterscreen, luminescence; inhibition, % at 8 µM;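 active = mean inhibition at 8 µM reaching about 37%, which flags the compound as non-specific, limit read from the data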;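 also: p53-null SaOS-2 cells with luciferase driven by a doxycycline-inducible promoter; compound on cells about two nights before reading with doxycycline added after day one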
Large screens that a line does not name were inactive (follow-up assays come after a bar, where shown); ! = not confirmed by another sample.

Cn1c2ccccc2c(=O)c2cc(C#CC3(O)CCCCC3)ccc21	Mdm2 MdmX PPI 69 | Mdm2-MdmX conf 53 | Full FLuc ctr 169
Cn1cc(/C=C2\SC(=S)N(N3CCOCC3)C2=O)c2ccccc21	Mdm2 MdmX PPI 50 | Mdm2-MdmX conf inactive
CCn1c(SCC#N)nc2ccccc2c1=O	none
CC1CNCCN1S(=O)(=O)c1cccc2cnccc12 (configuration not stated)	Mdm2 MdmX PPI 55! | Mdm2-MdmX conf inactive
Cc1cc(C)cc(NC(=O)NCC2CCN(Cc3cc(C)ccc3C)CC2)c1	Mdm2 MdmX PPI 50 | Mdm2-MdmX conf inactive
COc1cc2c(c(OC)c1OC)-c1ccc(OC)c(=O)cc1[C@@H](NC(C)=O)CC2	Mdm2 MdmX PPI 73 | Mdm2-MdmX conf 41 | Full FLuc ctr 98
O=C1NC[C@@H](c2ccccc2)OC(=O)[C@@H](Cc2ccc(F)cc2)CC/C=C/C[C@H]1CC(=O)N(CCO)Cc1ccccc1	Mdm2 MdmX PPI 62 (no result: SKKanGAS inh, T cruzi inh, Calb FLC) | Mdm2-MdmX conf 47 | Full FLuc ctr 53
CSc1nc2ccc3nc(NC(=O)c4ccc(C)cc4)sc3c2s1	Mdm2 MdmX PPI 61.3 | Mdm2-MdmX conf inactive
O=C1CC2(CCN(C(=O)C3CC(=O)N(c4ccccc4)C3)CC2)Oc2ccccc21 (configuration not stated)	none
COc1ccccc1/C=N/N1C(=O)C(CC(=O)Nc2ccc([N+](=O)[O-])cc2OC)SC1=Nc1cccc(C)c1C (configuration not stated)	Mdm2 MdmX PPI 65 | Mdm2-MdmX conf 47 | Full FLuc ctr 78
O=C1N[C@@H](Cc2c[nH]c3ccccc23)COC(=O)[C@H](Cc2ccc(F)cc2)C/C=C\C[C@@H]1CC(=O)N(CCO)Cc1ccccc1	none (no result: SKKanGAS inh, T cruzi inh, Calb FLC)
CCOC(=O)c1cc(CC)sc1NC(=O)COc1ccc2c(C)cc(=O)oc2c1	Mdm2 MdmX PPI 82 | Mdm2-MdmX conf 43 | Full FLuc ctr 46
Cc1cc(N2CCOCC2)c2c(N)c(Br)cc(C)c2n1	Mdm2 MdmX PPI 74 | Mdm2-MdmX conf 71 | Full FLuc ctr inactive
COc1ccc(Cl)cc1NC(=O)COC(=O)CCNS(=O)(=O)c1cccs1	none (no result: SKKanGAS inh, T cruzi inh, Calb FLC, Beta apoptosis, CSC inhib)
Cn1nc(C(F)(F)F)c(/C=N/OC(=O)c2ccccc2Cl)c1SCc1ccccc1Cl	Mdm2 MdmX PPI 55 | Mdm2-MdmX conf inactive
CN1CCN(C(=O)c2ccc(CNS(=O)(=O)c3ccc(F)c(Cl)c3)cc2)CC1	none
CCC[C@@H](CN1CCC[C@H]1CN1C(N)=NC[C@@H]1Cc1ccccc1)N1C[C@@H](Cc2ccccc2)N(CCCC2CCCC2)C1=N	none (no result: SKKanGAS inh, T cruzi inh, Calb FLC)
CCOc1cc(CNCCc2ccc(S(N)(=O)=O)cc2)cc(Cl)c1OCc1ccccc1	Mdm2 MdmX PPI 67, T cruzi inh 58 | Mdm2-MdmX conf inactive | Full FLuc ctr 53
COc1cccc(N(C(=O)c2ccco2)c2nc(-c3sc(NC(=O)c4ccco4)nc3C)cs2)c1	Mdm2 MdmX PPI 74 | Mdm2-MdmX conf 49 | Full FLuc ctr 62
Cc1ccc(C(=O)c2no[n+]([O-])c2C(=O)c2ccc(C)cc2)cc1	Mdm2 MdmX PPI 51 | Mdm2-MdmX conf inactive
CCOC(=O)N1CCN(S(=O)(=O)c2ccc(C(=O)Nc3nc4ccccc4s3)cc2)CC1	none
COc1cc(-c2noc(C)c2C#Cc2ccsc2)cc(OC)c1OC	Mdm2 MdmX PPI 65 | Mdm2-MdmX conf 68 | Full FLuc ctr 78
O=C(Nc1ccc(NC(=O)c2sc3ccccc3c2Cl)cc1Cl)c1ccco1	Mdm2 MdmX PPI 89.1 | Mdm2-MdmX conf inactive
COc1ccc(C(=O)NNC(=O)c2ccccn2)cc1	Mdm2 MdmX PPI 98 | Mdm2-MdmX conf 94 | Full FLuc ctr inactive
CCN(CC(=O)NCc1cccs1)C(=O)c1cccc(S(=O)(=O)Nc2ccccc2Cl)c1	none
CSc1ncccc1C(=O)N1CCN(S(=O)(=O)c2ccc(F)cc2)CC1	none
COc1cc(OC)cc(C(=O)NC(=S)NNC(=O)c2cnccn2)c1	Mdm2 MdmX PPI 60, Beta apoptosis 85, CSC inhib 106 | Mdm2-MdmX conf inactive
O=C(Nc1cc(Cl)ccc1-n1cncn1)c1ccc([N+](=O)[O-])s1	Mdm2 MdmX PPI 58.4, T cruzi inh 68.9, Beta apoptosis 102.0 | Mdm2-MdmX conf inactive
CCn1c(SCC(=O)Nc2ccc3c(c2)OCO3)nnc1C(C)C	none (no result: CSC inhib)
COc1ccc2cc(C(=O)C3CCCN(Cc4cnc(C)s4)C3)ccc2c1 (configuration not stated)	none
CC(C)CN(C(=O)CSc1n[nH]c(-c2cccs2)n1)C1CCS(=O)(=O)C1 (configuration not stated)	none (no result: SKKanGAS inh, T cruzi inh, Calb FLC)
CCC(C)NC(=O)c1ccc(CN2CCc3ccccc3C2)cc1 (configuration not stated)	none
CC(=O)NCc1nc2ccccc2n1Cc1ccccc1C	none
COC(=O)Nc1ccc(S(=O)(=O)N2CCCc3ccccc32)cc1	Mdm2 MdmX PPI 54.7, CSC inhib 80.1 | Mdm2-MdmX conf 48.8 | Full FLuc ctr 56.0
N#Cc1ccc(OCC(=O)OCC(=O)c2ccc[nH]2)cc1	none (no result: SKKanGAS inh, T cruzi inh, Calb FLC, Beta apoptosis, CSC inhib)
COC(Cc1ccccc1N1CCCC1=O)OC	none (no result: Beta apoptosis)
CC(C)CCNCC(O)CON=C1c2ccccc2-c2ccccc21 (configuration not stated)	Mdm2 MdmX PPI 95, Calb FLC inconclusive | Mdm2-MdmX conf 41 | Full FLuc ctr 69
O=[N+]([O-])c1ccccc1S(=O)(=O)N1CCCC(C(F)(F)F)C1 (configuration not stated)	none
Cc1cc(C)cc(OCC(=O)Nc2cccc(-c3nnc(-c4ccco4)o3)c2)c1	Mdm2 MdmX PPI 83.0 | Mdm2-MdmX conf 40.4 | Full FLuc ctr 98.9
O=C(NCc1ccccc1)C1=C[C@@H](c2csc3ccccc23)C[C@@H](OCCCCO)O1	Mdm2 MdmX PPI 74, Beta apoptosis 116 | Mdm2-MdmX conf 75 | Full FLuc ctr 39
CC(=O)Nc1ccc(Nc2cc(C)nc3c(-c4ccccc4)c(C)nn23)cc1	none
Cc1noc(C)c1-c1ccc2ncnc(NCC3CCCCN3C)c2c1 (configuration not stated)	Mdm2 MdmX PPI 72.3 (no result: SKKanGAS inh, T cruzi inh, Calb FLC) | Mdm2-MdmX conf 46.5 | Full FLuc ctr 73.0

Screening results: PubChem, several laboratories
